Data set [1] is described as follows: Inhibition of benzo(alpha)pyrene monooxygenase in 3-methylcholanthrene-treated Sprague-Dawley rat liver microsomes using [3H]benzo(alpha)pyrene as substrate after 15 mins by liquid scintillation spectrometry. The settings on record: read-out: I50. The essentials:
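Liver microsomes from male Sprague-Dawley rats (60-80 g) given 3-methylcholanthrene 20 mg/kg ip in corn oil on 2 days, then starved 24 h. Run with 0.200 mg/mL protein, NADPH-generating system and 60 μM [3H]benzo[a]pyrene for 15 min at 37 °C. Hydroxylated products were taken into alkali and counted. I50 came from log concentration vs % activity, with at least four concentrations and triplicates.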
A general note: Liver microsomes are a subcellular fraction often used to study metabolism.

The nature of data set [2]: Inhibition of benzo(alpha)pyrene monooxygenase in phenobarbital-treated Sprague-Dawley rat liver microsomes using [3H]benzo(alpha)pyrene as substrate after 15 mins by liquid scintillation spectrometry. The settings on record: read-out: I50. The essentials:
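Microsomes came from male Sprague-Dawley rats (60-80 g) given phenobarbital 80 mg/kg ip in saline on 3 days, then starved 24 h. The assay used 0.400 mg/mL protein, NADP/glucose 6-phosphate/G6PDH and 60 μM [3H]benzo[a]pyrene for 15 min at 37 °C. Hexane/alkali extraction was followed by scintillation counting, minus an ethanolic-NaOH-treated microsome blank. I50 used ≥4 inhibitor concentrations, log-dose plot, three replicates.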

For data set [3], the system named is benzo(alpha)pyrene monooxygenase. As to the kind of experiment: Inhibition of benzo(alpha)pyrene monooxygenase in phenobarbital-treated Sprague-Dawley rat liver microsomes using [3H]benzo(alpha)pyrene as substrate at 99 uM after 15 mins by liquid scintillation spectrometry. The settings on record: liver microsomes from phenobarbital-treated rats, probe [3H]benzo(alpha)pyrene. The procedure, abridged: (§1)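 Single-concentration change in benzo[a]pyrene oxidation versus solvent controls, using phenobarbital-induced male Sprague-Dawley rat liver microsomes at 0.400 mg/mL protein. Conditions: 60 μM [3H]benzo[a]pyrene, NADPH-generating system, 15 min at 37 °C. Termination used ethanolic NaOH, then hexane extraction and scintillation counting of the lower phase, corrected with an ethanolic-NaOH-treated microsome blank. Three replicates.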

The nature of data set [4]: Stimulation of benzo(alpha)pyrene monooxygenase in phenobarbital-treated Sprague-Dawley rat liver microsomes using [3H]benzo(alpha)pyrene as substrate at 100 uM after 15 mins by liquid scintillation spectrometry. The settings on record: 0.25 h. The format is ADME. The procedure, abridged:
as §1

Data set [5] can be described thus: Stimulation of benzo(alpha)pyrene monooxygenase in phenobarbital-treated Sprague-Dawley rat liver microsomes using [3H]benzo(alpha)pyrene as substrate at 99 uM after 15 mins by liquid scintillation spectrometry. The format is ADME. The settings on record: 0.25 h. The procedure, abridged: as §1
Data set [6] has as its system benzo(alpha)pyrene monooxygenase. The experiment in a line: Inhibition of benzo(alpha)pyrene monooxygenase in 3-methylcholanthrene-treated Sprague-Dawley rat liver microsomes using [3H]benzo(alpha)pyrene as substrate at 99 uM after 15 mins by liquid scintillation spectrometry. The settings on record: liver microsomes from 3-methylcholanthrene-treated rats, probe [3H]benzo(alpha)pyrene. The procedure, abridged: (§2)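 Percent inhibition or stimulation was measured at the single stated inhibitor concentration, relative to solvent-only controls. Hepatic microsomes were from 3-methylcholanthrene-pretreated male Sprague-Dawley rats, used at 0.200 mg/mL protein with an NADPH-generating system. Substrate was 60 μM [3H]benzo[a]pyrene, incubated 15 min at 37 °C. The reaction was stopped with NaOH in 80% ethanol, hexane-extracted, and the aqueous phase counted. Triplicate samples.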

Data set [7] can be described thus: Stimulation of benzo(alpha)pyrene monooxygenase in phenobarbital-treated Sprague-Dawley rat liver microsomes using [3H]benzo(alpha)pyrene as substrate at 98 uM after 15 mins by liquid scintillation spectrometry. The format is ADME. The settings on record: 0.25 h. The procedure, abridged: as §1
For data set [8], the system named is benzo(alpha)pyrene monooxygenase. As to the kind of experiment: Inhibition of benzo(alpha)pyrene monooxygenase in phenobarbital-treated Sprague-Dawley rat liver microsomes using [3H]benzo(alpha)pyrene as substrate at 100 uM after 15 mins by liquid scintillation spectrometry. The settings on record: liver microsomes from phenobarbital-treated rats, probe [3H]benzo(alpha)pyrene. The procedure, abridged: as §1

The test system is the same in data set [9]. As to the kind of experiment: Inhibition of benzo(alpha)pyrene monooxygenase in 3-methylcholanthrene-treated Sprague-Dawley rat liver microsomes using [3H]benzo(alpha)pyrene as substrate at 100 uM after 15 mins by liquid scintillation spectrometry. The settings on record: liver microsomes from 3-methylcholanthrene-treated rats, probe [3H]benzo(alpha)pyrene. The essentials: as §2

The test system is the same in data set [10]. The experiment in a line: Inhibition of benzo(alpha)pyrene monooxygenase in phenobarbital-treated Sprague-Dawley rat liver microsomes using [3H]benzo(alpha)pyrene as substrate at 104 uM after 15 mins by liquid scintillation spectrometry. The settings on record: liver microsomes from phenobarbital-treated rats, probe [3H]benzo(alpha)pyrene. The procedure, abridged: as §1

The nature of data set [11]: Stimulation of benzo(alpha)pyrene monooxygenase in phenobarbital-treated Sprague-Dawley rat liver microsomes using [3H]benzo(alpha)pyrene as substrate at 200 uM after 15 mins by liquid scintillation spectrometry. It is filed as ADME. The settings on record: 0.25 h. The essentials:
as §1

Data set [12] in a line: Stimulation of benzo(alpha)pyrene monooxygenase in 3-methylcholanthrene-treated Sprague-Dawley rat liver microsomes using [3H]benzo(alpha)pyrene as substrate at 200 uM after 15 mins by liquid scintillation spectrometry. The format is ADME. The settings on record: 0.25 h. The procedure, abridged:
as §2

The structures appear in SMILES notation.

In general, inhibition refers to the share of the control response that was lost under treatment. Low values mean a response near the control, high ones a response far below the control.

Consider `O=c1cc(-c2ccc(Cl)cc2)oc2c1ccc1ccccc12`, for which the IC50 in data set [1] was 13 µM; in [2], above 99 µM. For the same molecule, the inhibition at 0.25 h, 99 µM in data set [3] came to 0%.

Take `O=c1cc(-c2ccccc2)oc2c1ccc1ccccc12` [ALPHA-NAPHTHOFLAVONE]: the IC50 in data set [1] was 10 µM; in data set [2] it was above 100 µM. The molecule also displayed an Activity in data set [4] of 21%.

For `O=c1cc(-c2ccc([N+](=O)[O-])cc2)oc2c1ccc1ccccc12`, the Activity in data set [5] was 33%. Besides, the IC50 in [1] and in data set [2] was above 99 µM each time. Moreover, the inhibition at 0.25 h, 99 µM in data set [6] turned out to be 0%.

On to `COc1cccc(-c2cc(=O)c3ccc4ccccc4c3o2)c1`, for which the IC50 in data set [1] was 11 µM; in [2], above 98 µM. Moreover, the Activity in data set [7] worked out at 9%.

Consider `O=c1cc(-c2ccc3ccccc3c2)oc2c1ccc1ccccc12`, for which the IC50 in [1] was 11 µM; in data set [2], above 100 µM. Besides, the inhibition at 0.25 h, 100 µM in data set [8] turned out to be 0%.

As to `O=c1c(-c2ccccc2)coc2c1ccc1ccccc12`, the IC50 in data set [1] and in [2] was above 100 µM throughout. Besides, the inhibition at 0.25 h, 100 µM in data set [9] amounted to 18%. The same molecule displayed an Activity in data set [4] of 6%.

Consider `O=c1cc(-c2cccc([N+](=O)[O-])c2)oc2c1ccc1ccccc12`, for which the IC50 in [1] and in data set [2] was above 100 µM in each case. In [9], this molecule had an inhibition at 0.25 h, 100 µM of 36%. In data set [4], this molecule registered an Activity of 42%.

Take `c1ccc(-c2cc3ccc4ccccc4c3o2)cc1`: the inhibition at 0.25 h, 104 µM in [10] stood at 34%. For the same molecule, the IC50 in data set [1] and in [2] was above 104 µM each time.

In the case of `O=c1cc(-c2ccccc2)oc2c1cc(Br)c1ccccc12`, the IC50 in [1] and in [2] was above 97 µM in each case.

In the case of `COc1ccc(-c2cc(=O)c3ccc4ccccc4c3o2)cc1`, the IC50 in [1] and in data set [2] was above 100 µM each time. Also, the inhibition at 0.25 h, 100 µM in [9] stood at 46%; in [8], 0%.

`Nc1cc2c(=O)cc(-c3ccccc3)oc2c2ccccc12`: the IC50 in data set [1] amounted to 31 µM; in data set [2], 82 µM.

As for `COc1ccccc1-c1cc(=O)c2ccc3ccccc3c2o1`, the IC50 is 13 µM in [1] and above 100 µM in data set [2]. In addition, in data set [8], the inhibition at 0.25 h, 100 µM turned out to be 34%.

As for `O=c1cc(-c2ccccc2)oc2c1cc([N+](=O)[O-])c1ccccc12`, the values for the Activity in [11] and in data set [12] were 43% and 34%, respectively. The IC50 in data set [1] and in data set [2] was above 200 µM in each case.
